Calls of active or inactive are those of the source. No cut-off for these calls is given here.
How the values were obtained:
[1] = system: Plasmodium berghei; assay: Antiplasmodial activity against Plasmodium berghei infected in NMRI mice (Mus musculus) assessed as survival rate at 30 mg/kg, subcutaneously administered as single dose; type: functional; conditions: route subcutaneous
Outline: (§1)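 P. berghei blood diluted in saline to 10^8 parasitized erythrocytes/mL; 0.2 mL given i.v. to groups of 3 female NMRI mice (controls 5). Compounds dosed at 10 ml/kg either once on day 1 (oral gavage or subcutaneous) or orally at 4, 24, 48, 72 h post-infection. Parasitemia read by FACS on 100,000 RBCs from tail blood on day 3 (single dose) or day 4 (quadruple dose). Activity = % reduction versus control mean. Survival monitored to 30 days.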

[2] = system: Plasmodium berghei; assay: Antiplasmodial activity against Plasmodium berghei infected in NMRI mice (Mus musculus) assessed as parasitaemia level at 30 mg/kg, perorally administered as single dose measured after 3 days relative to control; type: functional; conditions: route oral; outline: as §1
[3] = system: Plasmodium falciparum; assay: Antiplasmodial activity against chloroquine-resistant Plasmodium falciparum Dd2 early trophozoites infected in NMRI mice (Mus musculus) RBC assessed as inhibition of hemozoin formation at 50 nM after 24 hrs by microscopic analysis; type: functional, organism-based
Outline: (§2)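 D6 and Dd2 cultures synchronized to ring stage with 5% sorbitol, suspended at 1% hematocrit and exposed to drug (from 1 mM stock) for 24 h at 37 °C under 5% O2/5% CO2/90% N2. Giemsa-stained smears examined by microscopy for hemozoin, parasitemia and parasite morphology.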

[4] = system: Plasmodium berghei; assay: Antiplasmodial activity against Plasmodium berghei infected in NMRI mice (Mus musculus) assessed as parasitaemia level at 30 mg/kg, perorally administered as 4 consecutive doses measured after 3 days post last dose relative to control; type: functional; conditions: route oral; outline: as §1
[5] = system: Plasmodium berghei; assay: Antiplasmodial activity against Plasmodium berghei infected in NMRI mice (Mus musculus) assessed as parasitaemia level at 46 mg/kg, perorally administered as 4 consecutive doses measured after 4 days post last dose relative to control; type: functional; conditions: route oral
[6] = system: Plasmodium falciparum; assay: Antiplasmodial activity against chloroquine-sensitive Plasmodium falciparum D6 early trophozoites infected in NMRI mice (Mus musculus) RBC assessed as inhibition of hemozoin formation at 50 nM after 24 hrs by microscopic analysis; type: functional, organism-based
Outline: (§3)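 Ring-stage D6 parasites synchronized with 5% sorbitol, suspended at 1% hematocrit and drug added from 1 mM stock. Incubated 24 h at 37 °C under 5% O2/5% CO2/90% N2 alongside a no-drug control. Giemsa-stained smears were used for parasitemia and for microscopic examination of hemozoin and parasite morphology.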

[7] = system: Plasmodium berghei; assay: Antiplasmodial activity against Plasmodium berghei infected in NMRI mice (Mus musculus) assessed as parasitaemia level at 30 mg/kg, subcutaneously after 3 days relative to control; type: functional; conditions: route subcutaneous; outline: as §1
[8] = system: Plasmodium falciparum; assay: Antiplasmodial activity against synchronized chloroquine-sensitive Plasmodium falciparum D6 infected in NMRI mice (Mus musculus) RBC assessed as inhibition of hemozoin formation at 10 nM after 24 hrs by colorimetric analysis; type: functional, organism-based
Outline: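 D6 cultures synchronized with sorbitol, held at 1% hematocrit, drug-treated 24 h at 37 °C. Parasites freeze-thawed, then lysed 30 min at 37 °C in saponin/Triton X-100 buffer. Hemozoin pelleted at 215,000 g, washed with acetone and PBS, dissolved 2 h in 0.2 N NaOH. Heme read at A400 (ε 91,000 cm-1M-1) and expressed per parasitized erythrocyte. A 0 h culture gave the baseline.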

[9] = system: Plasmodium falciparum; assay: Antiplasmodial activity against chloroquine-sensitive Plasmodium falciparum D6 early trophozoites infected in NMRI mice (Mus musculus) RBC assessed as inhibition of hemozoin formation at 10 nM after 24 hrs by microscopic analysis; type: functional, organism-based; outline: as §3
[10] = system: Plasmodium falciparum; assay: Inhibition of hemozoin formation in early trophozoites of chloroquine-sensitive Plasmodium falciparum D6 infected in RBC assessed as enlarged digestive vacuole at 100 nM after 24 hrs by microscopic analysis; type: functional, organism-based; outline: as §3
[11] = system: Plasmodium berghei; assay: Antiplasmodial activity against Plasmodium berghei infected in NMRI mice (Mus musculus) assessed as survival rate at 30 mg/kg, perorally administered as single dose; type: functional; conditions: route oral; outline: as §1
[12] = system: Plasmodium falciparum; assay: Antiplasmodial activity against synchronized chloroquine-resistant Plasmodium falciparum Dd2 infected in NMRI mice (Mus musculus) RBC assessed as inhibition of hemozoin formation at 100 nM after 24 hrs by colorimetric analysis; type: functional, organism-based
Outline: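 Sorbitol-synchronized D6 and Dd2 cultures at 1% hematocrit were drug-treated for 24 h at 37 °C. Parasites were freed by freeze-thaw and saponin/Triton lysis buffer (37 °C, 30 min). Hemozoin was pelleted at 215,000 g, washed with acetone and PBS, then dissolved in 0.2 N NaOH. Heme was quantified by A400 (ε 91,000 cm-1M-1) per parasitized erythrocyte. Baseline was taken from 0 h culture.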

[13] = system: Plasmodium berghei; assay: Antiplasmodial activity against Plasmodium berghei infected in NMRI mice (Mus musculus) assessed as survival rate at 30 mg/kg, perorally administered as 4 consecutive doses measured post last dose; type: functional; conditions: route oral; outline: as §1
[14] = system: Plasmodium falciparum; assay: Antiplasmodial activity against chloroquine-resistant Plasmodium falciparum Dd2 early trophozoites infected in NMRI mice (Mus musculus) RBC assessed as inhibition of hemozoin formation at 10 nM after 24 hrs by microscopic analysis; type: functional, organism-based; outline: as §2
[15] = system: Mus musculus; assay: Toxicity in NMRI mouse at 30 mg/kg, po administered as single dose; type: organism-based; parameters: dose 30 mg/kg, route oral; conditions: in vivo
[16] = system: Plasmodium berghei; assay: Antiplasmodial activity against Plasmodium berghei infected in NMRI mice (Mus musculus) assessed as survival rate at 46 mg/kg, perorally administered as 4 consecutive doses measured post last dose; type: functional; conditions: route oral; outline: as §1

SMILES: Clc1ccc2c(NCCCN3CCC(NC(c4ccccn4)c4ccccn4)CC3)ccnc2c1 [DM-1157]
- Survival [1]: 9 days
- Activity [2]: 94%
- inhibition [3]: Active
- Activity [4]: >99.9%
- Activity [5]: >99.9%
- inhibition [6]: Active
- Activity [7]: 99.3%
- inhibition [8]: Active
- inhibition [9]: Active
- inhibition [10]: Active
- Survival [11]: 7 days
- inhibition [12]: Active
- Survival [13]: 27 days
- inhibition [14]: Active
- Activity [15]: Non-toxic
- Survival [16]: 30 days
